Published values from different studies.
Protocols differ between the studies behind these lines.
Cell line: A549

COc1cc2ncnc(Nc3ccc(F)c(Cl)c3)c2cc1NC(=O)N/N=C/c1cccn1CCN1CCN(C)CC1
IC50 (cell growth or viability, MTT; 72 h): 2.34 µM

C=C(Cl)C(=O)Nc1cc(Nc2nc(Nc3cnn(C)c3)c3sccc3n2)c(OC)cc1N(C)CCN(C)C
IC50 (cell growth or viability, MTT): 0.441 µM

COc1ccc(NC(=O)Nc2ccc(OCc3nccc(OC)c3OC)cc2)cc1
IC50 (cell growth or viability, MTT; 72 h): 16.7 µM

Brc1ccc(Nc2nc(N/N=C\c3c[nH]c4ccccc34)nc(Nc3ccccc3)n2)cc1
IC50 (cell growth or viability, SRB; 72 h): 11.6 µM

CC1=C(O)C(=O)C=C2C1=CC=C1[C@@]2(C)CC[C@@]2(C)[C@@H]3C[C@](C)(C(=O)OCCCOc4ccccc4)CC[C@]3(C)CC[C@]12C
IC50 (cell growth or viability, MTT; 48 h): 5.39 µM

COC(C)(C)CCC[C@](C)(O)[C@H]1CC[C@]2(C)[C@@H]1[C@H](O)C[C@@H]1[C@@]3(C)CC[C@H](O)C(C)(C)[C@@H]3CC[C@]12C
IC50 (cell growth or viability, MTT; 72 h): 4.88 µM

O=c1[nH]cc(F)c(=O)[nH]1
IC50 (cell growth or viability, MTT; 48 h): 37.2 µM

Oc1ncnc2cc(Nc3nc(-c4ccc(Br)cc4)cs3)ccc12
IC50 (cell growth or viability, MTT): 22.9 µM

COc1cc2ncnc(Nc3ccc(F)c(Cl)c3)c2cc1NC(=O)N/N=C/c1cccn1CCCN1CCCC1
IC50 (cell growth or viability, MTT; 72 h): 2.45 µM

Cc1c(OCC(F)(F)F)ccnc1COc1ccc(NC(=O)Nc2ccc(Cl)c(C(F)(F)F)c2)cc1
IC50 (cell growth or viability, MTT; 72 h): 4.35 µM

COc1cccc(/C=C2\SC(=S)N(CC(=O)Nc3ccccc3)C2=O)c1
IC50 (cell growth or viability, MTT): 32 µM

CC1=C(O)C(=O)C=C2C1=CC=C1[C@@]2(C)CC[C@@]2(C)[C@@H]3C[C@](C)(C(=O)OCCCCO)CC[C@]3(C)CC[C@]12C
IC50 (cell growth or viability, MTT; 48 h): 3.06 µM

CCNC(=S)NC(=O)c1ccc2ccccc2c1
IC50 (cell growth or viability; 48 h): 5.01 µM

COCCCOc1ccnc(COc2ccc(NC(=O)Nc3ccc(F)cc3)cc2)c1C
IC50 (cell growth or viability, MTT; 72 h): 5.74 µM

C=CC(=O)Nc1cc(Nc2nc(N3CCc4sccc4C3)c3cccnc3n2)c(OC)cc1N(C)CCN(C)C
IC50 (cell growth or viability, MTT): 21.9 µM

CN(C)CCCn1cccc1/C=N/NC(=O)Nc1cc2c(Nc3ccc(F)c(Cl)c3)ncnc2cc1O[C@H]1CCOC1
IC50 (cell growth or viability, MTT; 72 h): 6.17 µM

Cc1cc(C)cc(NC(=O)NNC(=O)c2ccc(Nc3nccc(-c4ccccn4)n3)cc2)c1
IC50 (cell growth or viability, MTT; 24 h): > 40 µM

COc1cc(/C=C/C(=O)C(=Cc2cccc(OC)c2OC)C(=O)/C=C/c2ccc(O)c(OC)c2)ccc1O
IC50 (colony formation; 9 days): ~0.4 µM

COc1cc(CNC(=O)C[C@H](C)CCC=C(C)C)ccc1OCc1cn(-c2ccc(Cl)cc2)nn1
IC50 (cell growth or viability, SRB; 48 h): 10.6 µM

O=C(N/N=C1\C(=O)N(c2ccccc2)c2ccccc21)c1cc2ccccc2[nH]1
IC50 (cell growth or viability): 2.41 µM

CS(=O)(=O)c1ccc(-n2cc(/C=N/N=c3\[nH]c(-c4ccc([N+](=O)[O-])cc4)cs3)c(-c3ccc(Br)cc3)n2)cc1
IC50 (cell growth or viability, MTT; 48 h): 68.7 µM

CCC(=O)Nc1cc(Nc2nc(N3CCc4sccc4C3)c3cccnc3n2)c(OC)cc1N(C)C
IC50 (cell growth or viability, MTT): > 50 µM

O=C(NNC(=O)c1ccc(Nc2nccc(-c3ccc(Cl)cc3)n2)cc1)NC1CCCCC1
IC50 (cell growth or viability, MTT; 24 h): > 40 µM

COc1ccccc1/C=C/CNCC(O)COc1ccc2ncccc2c1 (centres unmarked)
IC50 (cell growth or viability, CCK-8; 72 h): 44.3 µM

CC(C)Cc1ccc(-c2nn(-c3ccc(S(C)(=O)=O)cc3)cc2/C=N\N=C2/NC(=O)CS2)cc1
IC50 (cell growth or viability, MTT; 48 h): 3.44 µM

CCCCC/C=C/C(=O)CCc1ccc(O)c(OC)c1
IC50 (cell growth or viability, SRB): 18.6 µM

O=C(NC(=S)NC1CCCCC1)c1ccc2ccccc2c1
IC50 (cell growth or viability; 48 h): 5.72 µM

Nc1ccn([C@@H]2O[C@H](CO)[C@@H](O)C2(F)F)c(=O)n1
IC50 (cell growth or viability, CCK-8; 72 h): 0.0151 µM

CCN(CC)CCn1cccc1/C=N/NC(=O)Nc1cc2c(Nc3ccc(F)c(Cl)c3)ncnc2cc1OC
IC50 (cell growth or viability, MTT; 72 h): 0.43 µM

COc1cc([C@@H]2c3cc4c(cc3[C@@H](O[C@@H]3O[C@@H]5CO[C@@H](C)O[C@H]5[C@H](O)[C@H]3O)[C@H]3COC(=O)[C@H]23)OCO4)cc(OC)c1O
IC50 (cell growth or viability, MTT; 48 h): 11.9 µM

CCn1c(-c2nnc(NC(=O)c3cc4c([nH]c5ccccc54)c(-c4cc(OC)c(OC)c(OC)c4)n3)s2)cc2ccccc21
IC50 (cell growth or viability, MTT; 72 h): 10.9 µM

COc1ccccc1CCNCC(O)COc1cccc2[nH]c3ccccc3c12 (centres unmarked)
IC50 (cell growth or viability, CCK-8; 72 h): 13.3 µM

CCN(CC)CCCn1cccc1/C=N/NC(=O)Nc1cc2c(Nc3ccc(F)c(Cl)c3)ncnc2cc1O[C@H]1CCOC1
IC50 (cell growth or viability, MTT; 72 h): 2.36 µM

COc1ccccc1/C=C/CNCC(O)COc1ccc(C2CCCCC2)cc1 (centres unmarked)
IC50 (cell growth or viability, CCK-8; 72 h): 11.2 µM

CCc1c2c(nc3ccc(OC(=O)N4CCC(N5CCCCC5)CC4)cc13)-c1cc3c(c(=O)n1C2)COC(=O)[C@]3(O)CC
IC50 (cell growth or viability, SRB; 72 h): 9.5 µM

COc1ccccc1NCC(O)COc1cccc2[nH]c3ccccc3c12 (centres unmarked)
IC50 (cell growth or viability, CCK-8; 72 h): 86.8 µM

O=c1[nH]cc(S(=O)(=O)Nc2cccc(-c3nnc(-c4cccc(Cl)c4)o3)c2)c(=O)[nH]1
IC50 (cell growth or viability, MTT; 24 h): 0.78 µM

COC1=C2C[C@@H](C)C[C@H](OC)[C@H](O)[C@@H](C)/C=C(\C)[C@H](OC(N)=O)[C@@H](OC)/C=C\C=C(/C)C(=O)NC(=CC1=O)C2=O
IC50 (cell growth or viability, SRB; 72 h): 0.3 µM

C=CC(=O)Nc1cc(Nc2nc(N3CCc4sccc4C3)c3cccnc3n2)c(OC)cc1N(C)C
IC50 (cell growth or viability, MTT): > 50 µM

Cc1cc(=O)[nH]n1C(=O)c1ccc(-n2c(C)ccc2C)cc1
IC50 (cell growth or viability, MTT; 72 h): 208 µM

CC(C)C[C@H](NC(=O)[C@H](Cc1ccccc1)NC(=O)c1cnccn1)B(O)O
IC50 (cell growth or viability, ATP luminescence): 0.02 µM
